TAAR1 antagonist = antagonists of human TAAR1. Q96RJ0. CHO RD-HGA16 TAAR1, Fluo-8 calcium fluorescence, antagonist. inhibition, % at 3 µM. 360,000 compounds, 1.5% hits. AID 624466;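 active means inhibition above a per-plate cutoff, the mean inhibition of test compounds on that plate plus 3 SD, cut at about 49% in these data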;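 further: 0% = DMSO plus EC80 beta-PEA response and 100% = DMSO alone without agonist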
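System: CHO RD-HGA16 cells bearing hTAAR1. Reagent: EC80 β-phenethylamine stimulus. Schedule: seeding 17-24 h prior, 75-min 37 °C, 30-min RT dye loading. Signal: Fluo-8 intracellular calcium dye fluorescence, real-time kinetic reads. Read-out: % inhibition from peak post-agonist over basal fluorescence ratio. Benchmarks: vehicle wells and EC80 agonist wells. Replicates: n of 1.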
GPR7 antagonist = antagonists of human GPR7 (neuropeptides B/W receptor 1); inhibition, % at 4.4 µM; AID 1861; GPR7-expressing cells, fluorescence antagonist assay; 290,000 compounds, 1.1% hits; in the data active means inhibition above about 16%, passing the limit was not always enough;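 further: cells stimulated with the agonist NPW; 0% = agonist with vehicle and 100% = vehicle without agonist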
TAAR1 agonist = human TAAR1 agonism. Q96RJ0. CHO RD-HGA16 TAAR1, Fluo-8 calcium fluorescence; vehicle wells 0%, saturating PEA agonist 100%. activation, % at 3 µM. 360,000 compounds, 0.99% hits. AID 624467;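 active means activation above the mean activation of all test compounds in the run plus 3 SD, cut at about 38% in these data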
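test system = CHO RD-HGA16 cells carrying human TAAR1 plus Gα16 | schedule = 17-24 h seeding, 75 min 37 °C dye, 30 min RT | compound dosing = 3 µM single concentration | control set = DMSO and PEA EC100 | replicates = n 1 | signal = Fluo-8 fluorescence, 5 s baseline then 140 s kinetic read | measure = percent activation vs PEA EC100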
MPTP block = permeability transition pore inhibition; 360,000 compounds, 1.4% hits; inhibition, % at 10 µM; isolated mouse mitochondria, Ca2+ swelling absorbance, 30 min; AID 602449;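 active means inhibition of 50% or more, scaled per plate between neutral and stimulator controls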;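 further: 0% = DMSO wells given calcium and 100% = 1 mM EGTA wells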
DAGLB inh = blocks human DAGLB lipase activity. Q8NCG7. HEK293T DAGLB membrane lysate, EnzChek fluorogenic substrate. inhibition, % at 5.17 µM. 340,000 compounds, 0.059% hits; in the data active means inhibition above about 34%;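 further: 0% = enzyme with vehicle and 100% = wells lacking enzyme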
Target sequence (Q8NCG7 whole entry, looked up): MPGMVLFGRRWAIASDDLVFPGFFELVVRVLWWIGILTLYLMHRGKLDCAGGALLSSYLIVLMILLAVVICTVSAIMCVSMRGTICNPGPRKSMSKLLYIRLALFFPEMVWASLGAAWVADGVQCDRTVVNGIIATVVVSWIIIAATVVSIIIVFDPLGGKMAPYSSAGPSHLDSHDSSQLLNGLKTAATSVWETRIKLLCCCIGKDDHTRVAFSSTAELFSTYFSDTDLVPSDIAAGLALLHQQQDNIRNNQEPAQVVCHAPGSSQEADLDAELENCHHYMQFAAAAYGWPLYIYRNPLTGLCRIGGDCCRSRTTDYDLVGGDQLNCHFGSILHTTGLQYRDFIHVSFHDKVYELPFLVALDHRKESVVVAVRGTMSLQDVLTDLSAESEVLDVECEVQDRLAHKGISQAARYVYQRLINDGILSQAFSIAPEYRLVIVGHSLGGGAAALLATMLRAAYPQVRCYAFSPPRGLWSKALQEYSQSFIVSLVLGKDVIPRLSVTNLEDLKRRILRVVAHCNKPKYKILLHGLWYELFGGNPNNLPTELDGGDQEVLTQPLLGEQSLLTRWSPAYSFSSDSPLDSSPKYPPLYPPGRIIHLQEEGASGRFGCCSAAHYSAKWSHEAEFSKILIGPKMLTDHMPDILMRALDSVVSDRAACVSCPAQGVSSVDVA
* marks the source's active call; other numbers are inactive results; / = not tested or not shown; ! = repeats disagree. Hits are enriched below; roughly 4% of the tested compounds scored in any of these assays.

SMILES	TAAR1 antagonist	GPR7 antagonist	TAAR1 agonist	MPTP block	DAGLB inh
O=C(Nn1c(C2CCCCC2)nc2ccccc2c1=O)c1cc(Cl)ccc1[N+](=O)[O-]	9	-11	7	8	4
CCNC(=O)c1cc2c(c(-c3cccc(-c4cc5ccccc5o4)c3)n1)[C@H](CCO)N(C(=O)NC(C)C)C2	56*	/	12	-2	/
CN(C)c1ccc(-c2csc(C(O)c3ccc(F)c(F)c3)n2)cc1 (centres undefined)	99*	/	100*	2	/
O=C(COc1ccccc1)Nc1ccc(CSc2ccccc2)cc1	51*	-2	7	1	0
O=S1(=O)c2cc(Cl)ccc2N2CCC[C@@H]2CN1Cc1ccc(Cl)c(Cl)c1	-12	/	2	/	/
CNc1nc(NCC2CCCCC2)c2sccc2n1	26	/	49*	17	/
Cc1ccc(C(C(=O)NCc2ccccc2)N(Cc2cccs2)C(=O)c2ccc3c(c2)OCCO3)cc1 (centres undefined)	64*	-14	16	5	-2
CCCC(C(=O)Nc1ccc(S(=O)(=O)N2CCCC2)cc1)c1ccccc1 (centres undefined)	26	/	41*	1	-1
CC(=O)Nc1cc(-c2cccnc2)cn2c(-c3cccc(C(F)(F)F)c3)cnc12	4	/	-1	-1	/
CCOC(=O)c1c(C)[nH]c(C)c1S(=O)(=O)NCCc1cccs1	-10	-13	41*	0	0
O=C(Nc1cccc(C(F)(F)F)c1)Oc1ccc(Cl)c2cccnc12	15	32*	18	2	1
CC(C)NC(=O)NC(=O)COC(=O)c1c2c(nc3ccccc13)CCC2	52*	-6	10	2	5
O=C(N/N=C/c1ccccn1)c1cc(-c2ccc3ccccc3c2)n[nH]1	71*	-14	20	3	3
O=C1/C(=C/c2cccs2)Cc2ccccc21	-9	2	-2	1	-5
Cc1cc(C)nc(Nc2nc(C(N)Cc3ccc(C(F)(F)F)cc3)cs2)n1 (centres undefined)	35	/	47*	2	/
Cc1ccc(-n2nc3c(=O)n(CCCC(=O)NCCc4ccccc4C)nc(C)c3c2C)cc1	-22	-2	40*	0	-2
O=C(Nc1ccncc1)C1CCN(S(=O)(=O)c2ccc(Cl)c(C(F)(F)F)c2)CC1	3	/	48*	4	-1
C=CCNc1nc(-c2sc(NC(C)=O)nc2C)cs1	2	-4	-3	-1	-1
O=C(C1CC1)N(CCN(Cc1ccccc1)C(=O)C1CC1)Cc1ccccc1	-16	43*	2	2	-3
Cc1ccc(NC(=O)CN(C)C(=O)c2sc3cc(Cl)ccc3c2Cl)cc1	-17	/	1	1	-7
Cc1ccc(-c2csc(N=C(N)N)n2)c(C)c1	-29	-10	38*	14	/
CC(Oc1ccc(F)cc1)C(=O)Nc1cccc(S(=O)(=O)N(C)c2ccccc2)c1 (centres undefined)	26	/	8	1	-9
COc1ccc(/C=N/NC(=O)CCCOc2ccc(Cl)cc2Cl)cc1[N+](=O)[O-]	49*	-8	11	-4	-2
CCCCNC(=O)c1sc(=S)n2c1[nH]c(=O)c1ccc(C(=O)NCCc3ccc(OC)c(OC)c3)cc12	/	-10	/	2	1
CCOC(=O)c1c(NC(=O)COc2ccccc2OCC)sc2c1CC(C)(C)NC2(C)C	/	/	/	30	-5
SMILES	TAAR1 antagonist	GPR7 antagonist	TAAR1 agonist	MPTP block	DAGLB inh
CCc1cccc(C)c1NC(=O)c1cc(-c2ccncc2)nc2ccccc12	49*	/	9	0	7
O=C1N/C(=N\S(=O)(=O)Cc2ccccc2)S/C1=C/c1cc([N+](=O)[O-])ccc1O	72*	18*	57*	-2	17
O=C(CCN1C(=O)/C(=C/c2cccs2)SC1=S)Nc1ccccn1	50*	1	33	-3	3
CCOc1ccc(CN2CCN(Cc3cc4ccccc4[nH]3)CC2CCO)cc1 (centres undefined)	38	13	42*	-1	1
COc1ccc(NC(=S)NC(=O)Cc2ccccc2)cc1	-7	2	14	1	-8
COc1cccc(CNc2nc3cc(-c4cscc4C)sc3c(=O)n2C)c1	13	/	0	1	/
COc1ccc(CNC(=O)C(c2ccco2)N(C(=O)Cc2cccs2)c2cccnc2)cc1 (centres undefined)	16	-2	15	-2	2
Cc1ccc2nc(NC(=O)CS(=O)(=O)Cc3ccccc3)sc2c1	1	0	3	3	4
COc1ccc(-c2c[n+]3c(n2-c2ccccc2)CCCCC3)cc1	-3	2	1	1	2
Nc1ccc(-c2c3ccc(=O)cc-3oc3cc(O)ccc23)cc1C(=O)O	68*	29	212*	0	-268
O=C(O)c1ccc(-n2nncc2-c2ccco2)cc1	-6	-16	2	-1	2
COc1cccc(NC(=O)CN(C)C(=O)c2cn(-c3ccccc3)nc2-c2cccs2)c1	61*	/	11	0	-7
COC(=O)[C@]12C[C@H](CC(=O)NCc3cccc4ccccc34)C(=O)N(Cc3ccc4c(c3)OCO4)C1=C[C@H](COCc1ccccc1)O[C@@H]2C	-19	/	1	/	/
CCCCN(C=O)c1c(CC)nc2c(OCC3CCCCC3)cccn12	-53	/	5	2	/
Cc1ccc(-c2ccc(CN3C(C(C)C)C(=O)N(Cc4cn(CCC5OCCO5)nn4)CCS3(=O)=O)cc2)c(C)c1 (centres undefined)	14	/	1	0	/
CCOc1ccccc1N1CCN(C/C=C/c2ccc(N(C)C)cc2)CC1	-9	-1	37*	3	-1
Cc1nc(SCc2nc3ccc(Br)cc3[nH]2)c2oc3ccccc3c2n1	28	/	8	44	-9
CC(=O)Oc1[nH]c(=O)c2cccc3c2c1CCC3	-14	/	3	1	2
COC(=O)c1cc2c(c3c4cc(F)ccc4n(S(=O)(=O)c4ccccc4)c13)C(=O)N(Cc1ccc(N(C)C)cc1)C2	-3	/	0	/	/
NC(=O)/C=C/C(=O)Nc1ccc(Cl)cc1	-2	-15	4	1	-1
O=C(/C=C/c1cccc(Cl)c1)c1ccc([N+](=O)[O-])o1	43	/	57*	-2	6
CN(C)C(=O)c1cc2c(c(-c3cccc(-c4ccccc4F)c3)n1)[C@@H](CCO)N(S(C)(=O)=O)C2	-2	/	-1	-1	/
CCC1(c2ccccc2)NC(=O)N(CC(=O)Nc2cc(S(=O)(=O)N3CCCCCC3)ccc2OC)C1=O (centres undefined)	70*	/	15	-1	-5
COC(=O)[C@]12CCCCC=C1N(CCc1ccc(OC)c(OC)c1)C(=O)[C@H](CC(=O)N1CCCC1)C2	34	/	9	4	/

Compound activity as filed in PubChem BioAssay.
